24 compounds from ChEMBL document CHEMBL4725479, “Benzoxaboroles: New Potent Inhibitors of the Carbonic Anhydrases of the Pathogenic Bacterium Vibrio cholerae” (ACS Med Chem Lett, 2020) can be followed below.

A short description of assay [1]: Inhibition of Vibrio cholerae alpha carbonic anhydrase incubated for 30 mins prior to testing measured for 10 to 100 secs by phenol red-based stopped-flow CO2 hydration assay. The gist of the method: (§1)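 Stopped-flow CO2 hydrase assay on the α, β and γ isoforms of V. cholerae CA. KI values are the mean of 3 independent assays, with errors of ±5–10% of the reported values.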

Assay [2] is described as follows: Inhibition of Vibrio cholerae beta carbonic anhydrase incubated for 30 mins prior to testing measured for 10 to 100 secs by phenol red-based stopped-flow CO2 hydration assay. The gist of the method: as §1
A short description of assay [3]: Inhibition of Vibrio cholerae gamma carbonic anhydrase incubated for 30 mins prior to testing measured for 10 to 100 secs by phenol red-based stopped-flow CO2 hydration assay. The gist of the method:
as §1

A word on the Ki: it is a dissociation constant, usually derived from enzyme kinetics or from competition with a known ligand. Read a high Ki as a looser hold on the target. Turning to `O=C(Nc1ccccc1)Nc1ccc2c(c1)B(O)OC2`, the inhibition constant Ki worked out at 0.117 µM in assay [1], 56.4 µM in assay [2] and 0.705 µM in assay [3].
Turning to `O=C(Nc1ccc(Cl)cc1)Nc1ccc2c(c1)B(O)OC2`, the Ki worked out at 0.056 µM in assay [1], 19.5 µM in assay [2] and 0.65 µM in assay [3].
Consider `OB1OCc2cc(F)ccc21` [TAVABOROLE], for which the Ki in assay [1] is 0.157 µM; in assay [2], 97.3 µM; in assay [3], 0.841 µM.
With `OB1OCc2ccccc21` [BENZOXABOROLE], the Ki in assay [1] was found to be 0.319 µM; in assay [2], 70.3 µM; in assay [3] it was 2.84 µM.
For the compound `Cc1cc(Cl)cc(CNC(=O)Nc2ccc3c(c2)B(O)OC3)c1`, the values for the Ki in assay [1], in assay [2] and in assay [3] were 0.053 µM, 61.3 µM and 0.718 µM, respectively.
`O=C(Nc1ccc(C(F)(F)F)cc1)Nc1ccc2c(c1)B(O)OC2`: the Ki in assay [1] was 0.046 µM; in assay [2], 55.1 µM; in assay [3] it was 0.957 µM.
On the same counts, the results for `O=C(NCc1ccccc1)Nc1ccc2c(c1)B(O)OC2` are 0.09 µM, 42.1 µM and 1.87 µM.
Consider `COc1ccc(C)cc1NC(=O)Nc1ccc2c(c1)B(O)OC2`, for which the values for the Ki in assay [1], in assay [2] and in assay [3] were 0.556 µM, 67.3 µM and 0.41 µM, respectively.
As for `O=C(Nc1ccc2c(c1)B(O)OC2)Nc1c(Cl)cc(Cl)cc1Cl`, the Ki in assay [1] was determined as 0.076 µM; in assay [2], 84.5 µM; in assay [3], 0.895 µM.
For the compound `OB1OCc2ccc(NC(=S)Nc3ccc4ccccc4c3)cc21`, the inhibition constant (Ki) turned out to be 0.603 µM in assay [1], 26 µM in assay [2] and 2.97 µM in assay [3].
With `OB1OCc2ccc(NC(=S)Nc3ccc(F)cc3)cc21`, the results for the Ki in assay [1], in assay [2] and in assay [3] were 0.112 µM, 6.35 µM and 0.544 µM, respectively.
On to `O=C(Nc1ccc(F)cc1)Nc1ccc2c(c1)B(O)OC2`, for which the Ki in assay [1] is 0.048 µM; in assay [2], 28 µM; in assay [3] it was 0.644 µM.
Turning to `OB1OCc2ccc(NC(=S)NCc3ccco3)cc21`, the Ki was 0.22 µM in assay [1], 31.9 µM in assay [2] and 2 µM in assay [3].
On the same counts, the results for `OB1OCc2ccc(NC(=S)NCc3ccccc3)cc21` are 0.096 µM, 30.4 µM and 3.96 µM.
The matching figures for `OB1OCc2ccc(NC(=S)Nc3ccccc3)cc21`: 1.2 µM, 19.1 µM and 0.834 µM.
The matching figures for `COc1ccc(NC(=S)Nc2ccc3c(c2)B(O)OC3)cc1`: 0.165 µM, 2.3 µM and 0.874 µM.
Turning to `Nc1ccc2c(c1)B(O)OC2`, the values for the Ki in assay [1], in assay [2] and in assay [3] were 0.165 µM, 21.8 µM and 1.17 µM, respectively.
Turning to `O=[N+]([O-])c1ccc(NC(=S)Nc2ccc3c(c2)B(O)OC3)cc1`, the Ki in assay [1] was found to be 0.08 µM; in assay [2] it was 0.933 µM; in assay [3], 0.687 µM.
As for `O=C(NCc1ccco1)Nc1ccc2c(c1)B(O)OC2`, the results for the Ki in assay [1], in assay [2] and in assay [3] were 0.164 µM, 79.9 µM and 1.23 µM, respectively.
On the same counts, the results for `O=[N+]([O-])c1ccc2c(c1)B(O)OC2` are 0.142 µM, 8.87 µM and 0.818 µM.
Regarding `CC(=O)c1ccc(NC(=O)Nc2ccc3c(c2)B(O)OC3)cc1`, the inhibition constant (Ki) in assay [1] amounted to 0.103 µM; in assay [2], 65.1 µM; in assay [3], 1.13 µM.
With `OB1OCc2ccc(NC(=S)Nc3ccc(C(F)(F)F)cc3)cc21`, the values for the Ki in assay [1], in assay [2] and in assay [3] were 0.072 µM, 1.25 µM and 1.92 µM, respectively.
For the compound `OB1OCc2ccc(NC(=S)NCCc3ccccc3)cc21`, the Ki was determined as 0.102 µM in assay [1], 18.4 µM in assay [2] and 0.554 µM in assay [3].
In the case of `Cc1ccc(NC(=S)Nc2ccc3c(c2)B(O)OC3)cc1`, the values for the Ki in assay [1], in assay [2] and in assay [3] were 0.109 µM, 2.59 µM and 1.76 µM, respectively.
